Measured values: ChEMBL document CHEMBL1129541, “Synthesis and DNA interactions of benzimidazole dications which have activity against opportunistic infections” (J Med Chem, 1996)
One block for each molecule: values may come before it.

How the values were obtained:
Nucleic Acid [1] = assay: Binding constant for the sequence d(CGGAATTCGCG)2; design: unit not given here
Nucleic Acid [2] = assay: Thermal melting temperature determined for poly(dA).poly(dT) at a concentration of 5*10e-5) M base pairs at a ratio of 0.6 compound per base pair; assay type: nucleic-acid assay
Summary of the method: (§1)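 Polymers at 5×10^-5 M base pairs in MES buffer (0.01 M MES, 1×10^-3 M EDTA, pH 6.2) with 0.1 M NaCl. Compound at 0.6 per base pair. Samples are in 1 cm reduced-volume quartz cells. UV absorbance melting curves are recorded, with temperature followed by a thermistor in a reference cuvette.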

Nucleic Acid [3] = assay: Thermal melting temperature for (dCGCGAATTCGCG)2 at a concentration of 3*10e-6 M base pairs at a ratio of one compound per oligomer duplex
Nucleic Acid [4] = assay: Thermal melting temperature determined for (dG-C)4 at a concentration of 3*10e-6 M base pairs at a ratio of 0.6 compound per base pair; assay type: nucleic-acid assay
Summary of the method: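 d(G-C)4 at 3×10^-6 M in duplex, in MES buffer (0.01 M MES, 1×10^-3 M EDTA, pH 6.2) with 0.1 M NaCl. Compound at 0.6 per base pair. The UV absorbance melting curve is recorded in 1 cm quartz cells, with temperature monitored by a thermistor in a reference cuvette.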

Nucleic Acid [5] = assay: Thermal melting temperature for poly(A).poly(U) at a concentration of 5*10e-5) M base pairs at a ratio of 0.6 compound per base pair; assay type: nucleic-acid assay
Summary of the method: as §1

SMILES: c1cc2[nH]c(Cc3nc4cc(C5=NCCN5)ccc4[nH]3)nc2cc1C1=NCCN1
K (Nucleic Acid [1]): 930000 | ΔTm (Nucleic Acid [2]): 5.7 | ΔTm (Nucleic Acid [3]): 2.8 | ΔTm (Nucleic Acid [4]): 0 | ΔTm (Nucleic Acid [5]): -0.6

SMILES: c1cc2[nH]c(CCCCc3nc4cc(C5=NCCN5)ccc4[nH]3)nc2cc1C1=NCCN1
K (Nucleic Acid [1]): 5.2e+06 | ΔTm (Nucleic Acid [2]): 25.5 | ΔTm (Nucleic Acid [3]): 7.1 | ΔTm (Nucleic Acid [4]): 0.5 | ΔTm (Nucleic Acid [5]): -1.5

SMILES: c1cc2[nH]c(-c3ccc4[nH]c(CCc5nc6cc(-c7nc8cc(C9=NCCN9)ccc8[nH]7)ccc6[nH]5)nc4c3)nc2cc1C1=NCCN1
K (Nucleic Acid [1]): 2e+09 | ΔTm (Nucleic Acid [2]): > 26 | ΔTm (Nucleic Acid [3]): 28.5 | ΔTm (Nucleic Acid [4]): 0 | ΔTm (Nucleic Acid [5]): 0

SMILES: c1cc2[nH]c(-c3ccc4[nH]c(CCCCc5nc6cc(-c7nc8cc(C9=NCCN9)ccc8[nH]7)ccc6[nH]5)nc4c3)nc2cc1C1=NCCN1
K (Nucleic Acid [1]): 3.1e+08 | ΔTm (Nucleic Acid [2]): > 26 | ΔTm (Nucleic Acid [3]): 20.8 | ΔTm (Nucleic Acid [4]): 0 | ΔTm (Nucleic Acid [5]): 0

SMILES: N=C(N)c1ccc2nc(Cc3nc4ccc(C(=N)N)cc4[nH]3)[nH]c2c1
K (Nucleic Acid [1]): 930000 | ΔTm (Nucleic Acid [2]): 4.9 | ΔTm (Nucleic Acid [3]): 2.8 | ΔTm (Nucleic Acid [4]): 0 | ΔTm (Nucleic Acid [5]): -0.8

Next, values leading:

K (Nucleic Acid [1]): 2.3e+06 | ΔTm (Nucleic Acid [2]): 12.8 | ΔTm (Nucleic Acid [3]): 4.8 | ΔTm (Nucleic Acid [4]): 0 | ΔTm (Nucleic Acid [5]): 0
SMILES: N=C(N)c1ccc(OCCCCCOc2ccc(C(=N)N)cc2)cc1

K (Nucleic Acid [1]): 8.8e+07 | ΔTm (Nucleic Acid [2]): > 26 | ΔTm (Nucleic Acid [3]): 16.4 | ΔTm (Nucleic Acid [4]): 0.7 | ΔTm (Nucleic Acid [5]): 0.9
SMILES: c1cc2[nH]c(CCc3nc4cc(C5=NCCN5)ccc4[nH]3)nc2cc1C1=NCCN1

K (Nucleic Acid [1]): 4.5e+08 | ΔTm (Nucleic Acid [2]): > 26 | ΔTm (Nucleic Acid [3]): 22.2 | ΔTm (Nucleic Acid [4]): 2.5 | ΔTm (Nucleic Acid [5]): 3.9
SMILES: N=C(N)c1ccc(-c2cc3ccc(C(=N)N)cc3[nH]2)cc1

K (Nucleic Acid [1]): 7.6e+07 | ΔTm (Nucleic Acid [2]): > 26 | ΔTm (Nucleic Acid [3]): 15.9 | ΔTm (Nucleic Acid [4]): 0.75 | ΔTm (Nucleic Acid [5]): -1.1
SMILES: N=C(N)c1ccc2[nH]c(CCc3nc4cc(C(=N)N)ccc4[nH]3)nc2c1

K (Nucleic Acid [1]): 5.3e+08 | ΔTm (Nucleic Acid [2]): > 26 | ΔTm (Nucleic Acid [3]): 22.8 | ΔTm (Nucleic Acid [4]): -1.5 | ΔTm (Nucleic Acid [5]): 0
SMILES: N=C(N)c1ccc2[nH]c(/C=C/c3nc4cc(C(=N)N)ccc4[nH]3)nc2c1

K (Nucleic Acid [1]): 1.3e+07 | ΔTm (Nucleic Acid [2]): 24.4 | ΔTm (Nucleic Acid [3]): 10 | ΔTm (Nucleic Acid [4]): 0.5 | ΔTm (Nucleic Acid [5]): -0.6
SMILES: N=C(N)c1ccc2[nH]c(CCCCc3nc4cc(C(=N)N)ccc4[nH]3)nc2c1

K (Nucleic Acid [1]): 4.5e+08 | ΔTm (Nucleic Acid [2]): > 26 | ΔTm (Nucleic Acid [3]): 22.2 | ΔTm (Nucleic Acid [4]): 0 | ΔTm (Nucleic Acid [5]): 0
SMILES: N=C(N)c1ccc2[nH]c(-c3ccc4[nH]c(CCCCc5nc6cc(-c7nc8cc(C(=N)N)ccc8[nH]7)ccc6[nH]5)nc4c3)nc2c1
